According to ChEMBL document CHEMBL1152203, “New jasmonate analogues as potential anti-inflammatory agents” (Bioorg Med Chem, 2008):
Calls of active or inactive are those of the source. The rule behind the calls is not given here.

Experiments:
[1] = tested on: RAW264.7; test: Cytotoxicity against LPS-stimulated mouse RAW264.7 cells at 100 uM after 24 hrs by MTT assay; assay type: cell-based; conditions: raw264.7, 24 h
In short: (§1)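 Viability of RAW264.7 cells (1.5 × 10^5 cells/mL) after 24 h exposure to LPS (1 µg/mL) plus test sample, by MTT. MTT added for 4 h, formazan dissolved in DMSO, absorbance 540 nm. Means ± SD of duplicate (50, 100 µM) or triplicate (other concentrations) experiments.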

[2] = tested on: RAW264.7; test: Cytotoxicity against LPS-stimulated mouse RAW264.7 cells at 50 uM after 24 hrs by MTT assay; assay type: cell-based; conditions: raw264.7, 24 h; in short: as §1
[3] = tested on: RAW264.7; test: Antiinflammatory activity in LPS-stimulated mouse RAW264.7 cells assessed as inhibition of NO production at 50 uM after 24 hrs by Griess reagent method; assay type: functional, cell-based
In short: (§2)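 Conditions used at 50 and 100 µM: RAW264.7 cells (1.5 × 10^5 cells/mL) stimulated with LPS (1 µg/mL) alone or with samples for 24 h. Supernatant NO measured by Griess reagent, absorbance 540 nm; IL-6 and TNF-α by ELISA. Means ± SD of duplicate experiments; blank and LPS-only controls.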

[4] = tested on: RAW264.7; test: Antiinflammatory activity in LPS-stimulated mouse RAW264.7 cells assessed as inhibition of NO production at 100 uM after 24 hrs by Griess reagent method; assay type: functional, cell-based; in short: as §2
[5] = tested on: RAW264.7; test: Antiinflammatory activity in LPS-stimulated mouse RAW264.7 cells assessed as inhibition of TNFalpha production at 50 uM after 24 hrs by ELISA; assay type: functional, cell-based; in short: as §2
[6] = tested on: RAW264.7; test: Antiinflammatory activity in LPS-stimulated mouse RAW264.7 cells assessed as inhibition of IL6 production at 50 uM after 24 hrs by ELISA; assay type: functional, cell-based
In short: (§3)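 RAW264.7 cells at 1.5 × 10^5 cells/mL, pre-incubated 18 h in 24-well plates, then stimulated with LPS (1 µg/mL) alone or with test samples for 24 h. Samples dissolved in EtOH diluted with DMEM, solvent ≤0.1% final. NO in supernatant by Griess reagent (10 min, room temperature, light protected, absorbance 540 nm); IL-6 and TNF-α by ELISA. Mean ± SD.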

[7] = tested on: RAW264.7; test: Antiinflammatory activity in LPS-stimulated mouse RAW264.7 cells assessed as inhibition of IL6 production at after 24 hrs by ELISA; assay type: functional, cell-based; in short: as §3
[8] = tested on: RAW264.7; test: Antiinflammatory activity in LPS-stimulated mouse RAW264.7 cells assessed as inhibition of TNFalpha production at 12.5 uM after 24 hrs by ELISA; assay type: functional, cell-based; in short: as §3
[9] = tested on: RAW264.7; test: Antiinflammatory activity in LPS-stimulated mouse RAW264.7 cells assessed as inhibition of NO production at 25 uM after 24 hrs by Griess reagent method; assay type: functional, cell-based
In short: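 Test samples at 12.5 and 25.0 µM with LPS (1 µg/mL) on RAW264.7 cells (1.5 × 10^5 cells/mL) for 24 h. NO read by Griess method, IL-6 and TNF-α by ELISA. Means ± SD of triplicate experiments.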

[10] = tested on: RAW264.7; test: Antiinflammatory activity in LPS-stimulated mouse RAW264.7 cells assessed as inhibition of NO production after 24 hrs by Griess reagent method; assay type: functional, cell-based; in short: as §3
[11] = tested on: RAW264.7; test: Antiinflammatory activity in LPS-stimulated mouse RAW264.7 cells assessed as inhibition of IL6 production at 12.5 uM after 24 hrs by ELISA; assay type: functional, cell-based; in short: as §3
[12] = tested on: RAW264.7; test: Antiinflammatory activity in LPS-stimulated mouse RAW264.7 cells assessed as inhibition of TNFalpha production after 24 hrs by ELISA; assay type: functional, cell-based; in short: as §3
[13] = tested on: RAW264.7; test: Antiinflammatory activity in LPS-stimulated mouse RAW264.7 cells assessed as inhibition of NO production at 12.5 uM after 24 hrs by Griess reagent method; assay type: functional, cell-based; in short: as §3
[14] = tested on: RAW264.7; test: Antiinflammatory activity in LPS-stimulated mouse RAW264.7 cells assessed as inhibition of NO production at 30 uM after 24 hrs by Griess reagent method; assay type: functional, cell-based
In short: (§4)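 Samples and prostaglandin references tested at 10 and 30 µM alongside LPS (1 µg/mL) in RAW264.7 cells (1.5 × 10^5 cells/mL), 24 h; NO by Griess reagent. Triplicate experiments, means ± SD.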

[15] = tested on: RAW264.7; test: Antiinflammatory activity in LPS-stimulated mouse RAW264.7 cells assessed as inhibition of NO production at 10 uM after 24 hrs by Griess reagent method; assay type: functional, cell-based; in short: as §4
[16] = tested on: RAW264.7; test: Cytotoxicity against LPS-stimulated mouse RAW264.7 cells at 25 uM after 24 hrs by MTT assay; assay type: cell-based; conditions: raw264.7, 24 h; in short: as §1
[17] = tested on: RAW264.7; test: Cytotoxicity against LPS-stimulated mouse RAW264.7 cells at 10 uM after 24 hrs by MTT assay; assay type: cell-based; conditions: raw264.7, 24 h; in short: as §1
[18] = tested on: RAW264.7; test: Antiinflammatory activity in LPS-stimulated mouse RAW264.7 cells assessed as inhibition of NO production at 6.25 uM after 24 hrs by Griess reagent method; assay type: functional, cell-based
In short: (§5)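 NO series at 3.12, 6.25 and 12.5 µM: RAW264.7 cells (1.5 × 10^5 cells/mL) co-treated with LPS (1 µg/mL) for 24 h; nitrite by Griess reagent. Means ± SD of triplicate experiments.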

[19] = tested on: RAW264.7; test: Cytotoxicity against LPS-stimulated mouse RAW264.7 cells at 6.25 uM after 24 hrs by MTT assay; assay type: cell-based; conditions: raw264.7, 24 h; in short: as §1
[20] = tested on: RAW264.7; test: Cytotoxicity against LPS-stimulated mouse RAW264.7 cells at 3.12 uM after 24 hrs by MTT assay; assay type: cell-based; conditions: raw264.7, 24 h; in short: as §1
[21] = tested on: RAW264.7; test: Cytotoxicity against LPS-stimulated mouse RAW264.7 cells at 12.5 uM after 24 hrs by MTT assay; assay type: cell-based; conditions: raw264.7, 24 h; in short: as §1
[22] = tested on: RAW264.7; test: Antiinflammatory activity in LPS-stimulated mouse RAW264.7 cells assessed as inhibition of NO production at 3.12 uM after 24 hrs by Griess reagent method; assay type: functional, cell-based; in short: as §5

Row | SMILES | Activity [7] | Activity [8] | Activity [9] | Activity [10] | Activity [11] | Activity [12] | Activity [13] | also measured
1 | CC/C=C\CC1C(=O)C(C#N)=CC1CC(=O)OC (configuration not stated) | – | – | – | – | – | – | – | Activity [1]: Toxic; Activity [2]: Toxic; Activity [3]: Active; Activity [4]: Active; Activity [5]: Active; Activity [6]: Active
2 | CCCCCC1C(=O)C=CC1CC(=O)O (configuration not stated) | Dose-dependent effect | Active | Active | Dose-dependent effect | Active | Dose-dependent effect | Active | –
3 | CCCCCC1C(=O)C(Cl)=CC1CC(=O)OC (configuration not stated) | Dose-dependent effect | – | Active | Dose-dependent effect | – | Dose-dependent effect | – | Activity [14]: Active; Activity [15]: Active
4 | CC/C=C\CC1C(=O)C=CC1CC(=O)NC(C)C (configuration not stated) | Dose-dependent effect | Active | Active | Dose-dependent effect | Active | Dose-dependent effect | Active | –
5 | CCCCCC1C(=O)C=CC1CC(=O)NC(C)C (configuration not stated) | Dose-dependent effect | Active | Active | Dose-dependent effect | Active | Dose-dependent effect | Active | –
6 | CCCCCC1C(=O)C(I)=CC1CC(=O)OC (configuration not stated) | Dose-dependent effect | – | – | Dose-dependent effect | – | Dose-dependent effect | – | –
7 | CC/C=C\CC1C(=O)C=CC1CC(=O)O (configuration not stated) | Dose-dependent effect | Active | Active | Dose-dependent effect | Active | Dose-dependent effect | Active | –
8 | CC/C=C\CC1C(=O)C=CC1CC(=O)NCCO (configuration not stated) | Dose-dependent effect | Active | Active | Dose-dependent effect | Active | Dose-dependent effect | Active | –
9 | CCCCCC1C(=O)C(Br)=CC1CC(=O)OC (configuration not stated) | Dose-dependent effect | – | – | Dose-dependent effect | – | Dose-dependent effect | – | Activity [16]: Toxic; Activity [17]: Toxic; Activity [14]: Active; Activity [18]: Active; Activity [19]: Non-toxic; Activity [20]: Non-toxic; Activity [21]: Toxic; Activity [22]: Active; Activity [15]: Active
10 | CCCCCC1C(=O)C(Cl)=CC1CC(=O)O (configuration not stated) | Dose-dependent effect | Active | Active | Dose-dependent effect | Active | Dose-dependent effect | Active | –
11 | CC/C=C\CC1C(=O)CCC1CC(=O)OC (configuration not stated) [METHYL JASMONATE] | – | – | – | – | – | – | – | Activity [1]: Toxic; Activity [2]: Toxic; Activity [3]: Active; Activity [4]: Active; Activity [5]: Active; Activity [6]: Active
12 | CC/C=C\CC1C(=O)C(Cl)=CC1CC(=O)O (configuration not stated) | Dose-dependent effect | Active | Active | Dose-dependent effect | Active | Dose-dependent effect | Active | –
13 | CC/C=C\CC1C(=O)C=CC1CC(=O)OC (configuration not stated) | Dose-dependent effect | Active | Active | Dose-dependent effect | Active | Dose-dependent effect | Active | Activity [1]: Toxic; Activity [2]: Toxic; Activity [3]: Active; Activity [4]: Active; Activity [5]: Active; Activity [6]: Active
14 | CCCCCC1C(=O)C=CC1CC(=O)OC (configuration not stated) | Dose-dependent effect | – | – | Dose-dependent effect | – | Dose-dependent effect | – | –
15 | CC/C=C\CC1C(=O)C(Cl)=CC1CC(=O)OC (configuration not stated) | Dose-dependent effect | – | Active | Dose-dependent effect | – | Dose-dependent effect | – | Activity [14]: Active; Activity [15]: Active
16 | CC/C=C\CC1C(=O)C(C(=O)OC)=CC1CC(=O)OC (configuration not stated) | – | – | – | – | – | – | – | Activity [1]: Toxic; Activity [2]: Toxic; Activity [3]: Active; Activity [4]: Active; Activity [5]: Active; Activity [6]: Active
17 | CCCCCC1C(=O)C=CC1CC(=O)NCCO (configuration not stated) | Dose-dependent effect | Active | Active | Dose-dependent effect | Active | Dose-dependent effect | Active | –
18 | CC/C=C\CC1C(=O)C(I)=CC1CC(=O)OC (configuration not stated) | Dose-dependent effect | – | – | Dose-dependent effect | – | Dose-dependent effect | – | –
19 | CC/C=C\CC1C(=O)C(Br)=CC1CC(=O)OC (configuration not stated) | Dose-dependent effect | – | – | Dose-dependent effect | – | Dose-dependent effect | – | Activity [16]: Toxic; Activity [17]: Toxic; Activity [14]: Active; Activity [18]: Active; Activity [19]: Non-toxic; Activity [20]: Non-toxic; Activity [21]: Toxic; Activity [22]: Active; Activity [15]: Active
